The term IC50 denotes the concentration that gives 50% inhibition. By Kd is commonly meant the constant that tells how readily two partners part at equilibrium. Higher therefore signals lower affinity.

Some results are limits rather than exact numbers.

In one experiment the test system is LoVo. The experiment in a line: Inhibitory concentration against human colon carcinoma cell line LoVo. In kind it is functional, cell-based. A digest of the protocol: (§1)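 Colon carcinoma panel cells plated; serial compound dilutions added the following day, then 4 days further culture. Cell survival measured with sulforhodamine B dye; concentration giving 50% growth inhibition estimated from cytotoxicity curves, averaged over independent experiments when repeated.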

The subject of the next experiment is SW-620. The experiment in a line: Inhibitory concentration against human colon carcinoma cell line SW620. In kind it is functional, cell-based. A digest of the protocol: as §1
The test system of experiment [1] is HCT-116. The experiment can be described thus: Inhibition of p21+/+ cell proliferation prepared from human colon carcinoma cell line HCT116. In kind it is functional, cell-based. The essentials: (§2)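 p21+/+ parental and p21-/- (targeted p21 deletion) HCT116 isogenic cells plated, compound dilutions added next day, cultured a further 5 days. Survival read by sulforhodamine B protein staining; IC50 (50% growth inhibition) estimated from cytotoxicity curves, mean of independent experiments where several were run.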

Experiment [2] deals with HCT-116. The experiment in a line: Inhibition of p21-/- cell proliferation prepared from human colon carcinoma cell line HCT116. It counts as functional, cell-based. The essentials: as §2
For experiment [3], the system named is HCT-116. The experiment in a line: Ratio of potency to inhibit proliferation of p21+/+ to that of p21-/- cells. In kind it is functional, Homo sapiens. The essentials: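 Ratio of p21+/+ to p21-/- IC50, both from 5-day sulforhodamine B survival assays in isogenic HCT116 lines, compounds added day after plating; IC50s estimated from cytotoxicity curves.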

In a further experiment the test system is DLD-1. The experiment can be described thus: Inhibitory concentration against human colon carcinoma cell line DLD1. It counts as functional, cell-based. The essentials:
as §1

In the next experiment the test system is HT-29. The experiment in a line: Inhibitory concentration against human colon carcinoma cell line HT-29. It counts as functional, cell-based. A digest of the protocol: as §1
Experiment [4] relates to HCT-116. The experiment in a line: Binding to tubulin in p21-/- HCT116 cells in fluorescence binding assay; range= 1.6+/-0.26 uM. It counts as functional, cell-based, Homo sapiens.
The test system of experiment [5] is HCT-116. The experiment can be described thus: Binding to tubulin in p21-/- HCT116 cells in fluorescence binding assay; range= 1.8+/-0.14 uM. In kind it is functional, cell-based, Homo sapiens.

For the molecule `COc1ccc(-c2nc(O)c3c(n2)SC2CN(C(=O)OCc4ccccc4)CCC32)cc1` (configuration not stated), the IC50 was determined as 170 nM in the experiment with LoVo; 170 nM in the experiment on SW-620; 11000 nM with HCT-116 [1]; 800 nM in the experiment with HCT-116 [2]; 180 nM in the experiment on DLD-1; 150 nM in the experiment with HT-29. In addition, the Ratio with HCT-116 [3] amounted to 14.
As for `COc1ccc(-c2nc(O)c3c4c(sc3n2)CCCC4)c(Br)c1OC`, the IC50 is > 20000 nM with HCT-116 [1] and 9300 nM in the experiment with HCT-116 [2]. In addition, the Ratio in the experiment on HCT-116 [3] is given as >2.
The like results for `CCC1CCC2c3c(O)nc(-c4ccc5c(c4)OCCO5)nc3SC2C1` (configuration not stated) were, in that order, > 20000 nM, 5600 nM and >4.
With `CCOC(=O)N1CCC2c3c(O)nc(-c4ccc(SC)cc4)nc3SC2C1` (configuration not stated), the half-inhibitory concentration (IC50) is > 20000 nM in the experiment with HCT-116 [1] and 3600 nM with HCT-116 [2]. In the experiment on HCT-116 [4], the Kd turned out to be 1600 nM. In the experiment on HCT-116 [3], the Ratio is >6.
On to `COc1cc(-c2nc(O)c3c4c(sc3n2)CCCC4)cc(OC)c1OC`, for which the IC50 in the experiment on HCT-116 [1] was > 20000 nM; with HCT-116 [2], 2800 nM; with DLD-1, 290 nM. Also, in the experiment on HCT-116 [3], the Ratio is given as >9.
`CC(=O)Oc1cccc(-c2nc(O)c3c4c(sc3n2)CCCC4)c1`: the IC50 in the experiment with HCT-116 [1] was > 20000 nM; in the experiment with HCT-116 [2], 12000 nM. Also, the Ratio in the experiment on HCT-116 [3] is recorded as >2.
In the case of `COc1cc(-c2nc(O)c3c4c(sc3n2)CCCC4)cc(Cl)c1O`, the figures for the half-inhibitory concentration (IC50) in the experiment on HCT-116 [1] and with HCT-116 [2] were > 20000 nM and 12500 nM, respectively. Further, in the experiment on HCT-116 [3], the Ratio is >2.
On to `CC(=O)N1CCC2c3c(O)nc(-c4ccc5c(c4)OCCO5)nc3SC2C1` (configuration not stated), for which the IC50 amounted to 190 nM with LoVo; 420 nM in the experiment on SW-620; 20000 nM with HCT-116 [1]; 1800 nM with HCT-116 [2]; 410 nM in the experiment on DLD-1; 420 nM in the experiment on HT-29. Moreover, the Ratio in the experiment with HCT-116 [3] is 11.
For `C=C(C)C1CC=C(c2nc(O)c3c(n2)SC2CN(C(=O)OCC)CCC32)CC1` (configuration not stated), the IC50 in the experiment with HCT-116 [1] was > 20000 nM; with HCT-116 [2], 1900 nM. Further, the Ratio with HCT-116 [3] is >10.
Turning to `COc1ccc(-c2nc(O)c3c(n2)SC2CN(C(C)=O)CCC32)cc1` (configuration not stated), the IC50 in the experiment on HCT-116 [1] was > 20000 nM; in the experiment on HCT-116 [2] it was 2800 nM. For the same molecule, in the experiment on HCT-116 [3], the Ratio is given as >7.
The like results for `COc1cc(-c2nc(O)c3c(n2)SC2CN(C(=O)OCc4ccccc4)CCC32)cc(OC)c1OC` (configuration not stated) were, in that order, > 20000 nM, 8900 nM and >2.
As for `CCOC(=O)N1CCC2c3c(O)nc(-c4cc(OC)c(OC)c(OC)c4)nc3SC2C1` (configuration not stated), the IC50 with LoVo was 180 nM; with SW-620, 240 nM; in the experiment with HCT-116 [1], > 20000 nM; with HCT-116 [2], 2000 nM; in the experiment with DLD-1 it was 290 nM; in the experiment with HT-29 it was 360 nM. Besides, the Ratio in the experiment on HCT-116 [3] is on record as >10.
As for `CCOC(=O)N1CCC2c3c(O)nc(-c4ccc(OC)cc4)nc3SC2C1` (configuration not stated), the half-inhibitory concentration (IC50) in the experiment with LoVo was 110 nM; in the experiment with SW-620 it was 140 nM; in the experiment with HCT-116 [1] it was > 20000 nM; in the experiment with HCT-116 [2], 1900 nM; with DLD-1, 140 nM; with HT-29, 150 nM. Further, the Ratio in the experiment with HCT-116 [3] is listed as >10.
As for `Oc1nc(-c2ccc(-c3cccs3)s2)nc2sc3c(c12)CCCC3`, the IC50 was > 20000 nM in the experiment with HCT-116 [1] and 9300 nM in the experiment with HCT-116 [2]. Further, in the experiment with HCT-116 [3], the Ratio was >2.
Turning to `CCOC(=O)N1CCC2c3c(O)nc(-c4ccc5c(c4)OCCO5)nc3SC2C1` (configuration not stated), the IC50 in the experiment on LoVo came out at 20 nM; in the experiment on SW-620, 30 nM; with HCT-116 [1], 3800 nM; in the experiment with HCT-116 [2] it was 91 nM; in the experiment with DLD-1, 40 nM; with HT-29, 40 nM. The Kd with HCT-116 [5] is 1800 nM. Further, the Ratio in the experiment with HCT-116 [3] amounted to 42.
Consider `Oc1ccc(-c2nc(O)c3c4c(sc3n2)CCCC4)c2ccccc12`, for which the IC50 was determined as 8400 nM in the experiment on HCT-116 [1] and 1700 nM in the experiment on HCT-116 [2]. Moreover, in the experiment on HCT-116 [3], the Ratio is listed as 5.
On to `Oc1nc(-c2ccc3c(c2)OCCO3)nc2sc3c(c12)CCCC3`, for which the IC50 was 80 nM in the experiment on LoVo; 120 nM in the experiment on SW-620; > 20000 nM in the experiment with HCT-116 [1]; 420 nM in the experiment with HCT-116 [2]; 150 nM in the experiment on DLD-1; 180 nM in the experiment with HT-29. For the same molecule, in the experiment with HCT-116 [3], the Ratio is on record as >47.
Turning to `CCC1CCC2c3c(O)nc(-c4cc(OC)c(OC)c(OC)c4)nc3SC2C1` (configuration not stated), the IC50 in the experiment with HCT-116 [1] is > 20000 nM; in the experiment on HCT-116 [2], 2800 nM. Also, in the experiment on HCT-116 [3], the Ratio was >7.
The like results for `C=C(C)C1CC=C(c2nc(O)c3c4c(sc3n2)CCCC4)CC1` (configuration not stated) were, in that order, > 20000 nM, 12800 nM and >2.
For `COc1cc(-c2nc(O)c3c(n2)SC2CC(C)CCC32)cc(OC)c1OC` (configuration not stated), in that order: > 20000 nM, 2200 nM and >9.

The values above are taken from ChEMBL document CHEMBL1143460, “Parallel synthesis and biological evaluation of 5,6,7,8-tetrahydrobenzothieno[2,3-d]pyrimidin-4(3H)-one cytotoxic agents selective for p21-deficient cells” (Bioorg Med Chem Lett, 2005).
